The nature of test [1]: hit retest on RPL19A-GFP reporter strain – cell-based, S. cerevisiae, flow cytometry, cherry picks, mother/daughter gates, confirmation (AID 2270;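 active = GFP response below 50% of the DMSO control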). Conditions: 3 h, at 10 µM, stronger effect = lower value, 100 = same GFP as DMSO wells.
Test [2] is described as follows: yeast TOR pathway reporter LAP4-GFP change – cell-based, cherry picks, flow cytometry, mother/daughter gates, confirmation (AID 2271;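 active = GFP response above 150% of the DMSO control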;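 note: ratio of sample to DMSO plate mean so 100% equals DMSO level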). The conditions noted are these: S. cerevisiae LAP4-GFP strain, 3 h, at 10 µM, stronger effect = higher value, 100 means same as DMSO control. The method, boiled down: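 System – GFP-fusion yeast strain · Amount – 0.2 OD600 cells · Buffer or medium – SC growth medium · Dosing – single test-compound dose, 10 µM final · Schedule – 3 h treatment at 30 °C with rotation · Detection – GFP by flow cytometry · Read-out – per-gate (all, mother, daughter) GFP response vs DMSO · Benchmarks – positive rapamycin (400 ng/mL), negative DMSO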
Background: A flow cytometer gives signals particle by particle.

Test [3] is described as follows: TOR pathway reporter MEP2-GFP, retest of hits – S. cerevisiae, flow cytometry GFP, cherry picks, confirmation (AID 2272;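 active = GFP response above 150% of the DMSO control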;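 note: ratio of well signal to plate DMSO mean so 100% equals DMSO level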). Conditions: S. cerevisiae MEP2-GFP strain, 3 h, at 10 µM, stronger effect = higher value.
Test [4] is described as follows: yeast AGP1-GFP fluorescence change, single-dose – cell-based, flow cytometry, S. cerevisiae, cherry picks, confirmation (AID 2273).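 Note: median GFP channel fluorescence over the whole cell population gate.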 The conditions noted are these: S. cerevisiae AGP1-GFP strain, 3 h, at 10 µM.
Test [5] is described as follows: TOR pathway CIT2 reporter hit retest – S. cerevisiae, GFP fusion, cherry picks, mother/daughter gates, confirmation (AID 2274). The conditions noted are these: S. cerevisiae CIT2-GFP strain, flow cytometry, 3 h, at 10 µM, stronger effect = higher value.
[6] abbreviates: measured here: daughter cell gate.
Setting [7] is: measured here: mother cell gate.
Setting [8] is: measured here: daughter cell gate response.
[9] abbreviates: measured here: mother cell gate response.

The structures appear in SMILES notation. Activity calls are given as the source filed them.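 Rule for the calls, unless noted: active = GFP response above 150% of the DMSO level; inconclusive = fewer than 70 events counted for a yeast strain; inactive = the rest.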

Regarding `CCOc1cc(-c2noc(-c3cccnc3)n2)ccc1OC`, the GFP response vs DMSO in test [1] is 95.8% (inactive); in test [1] (setting [6]), 94.7%; in test [1] (setting [7]) it was 95%; in test [3], 103% (inactive). For the same compound, the results for the GFP response relative to DMSO in test [2], in test [2] (setting [8]) and in test [2] (setting [9]) were 98.9% (inactive), 99% and 100%, respectively. The GFP response, % of DMSO in test [4] is 100% (inactive); in test [5], 106% (inactive); in test [5] (setting [6]), 103%; in test [5] (setting [7]), 106%.

As to `Cn1c(=O)c2ccccc2n(Cc2cccc(F)c2)c1=O`, the GFP response vs DMSO in test [1] was 97.6% (inactive); in test [1] (setting [6]), 97.8%; in test [1] (setting [7]), 97.3%; in test [3] it was 103% (inactive). In addition, the values for the GFP response relative to DMSO in test [2], in test [2] (setting [8]) and in test [2] (setting [9]) were 104% (inactive), 101% and 105%, respectively. Also, the GFP response, % of DMSO is 101% (inactive) in test [4], 94.4% (inactive) in test [5], 95.8% in test [5] (setting [6]) and 93.8% in test [5] (setting [7]).

On to `Cc1ccc(NC(=O)CC2SC(=O)N(c3ccccc3)C2=O)cc1` (configuration not stated), for which the GFP response vs DMSO was 97.8% (inactive) in test [1], 101% in test [1] (setting [6]), 94.5% in test [1] (setting [7]) and 112% (inactive) in test [3]. Besides, the GFP response relative to DMSO in test [2] was 142% (inactive); in test [2] (setting [8]) it was 140%; in test [2] (setting [9]), 143%. The GFP response, % of DMSO in test [4] was 98.9% (inactive); in test [5] it was 102% (inactive); in test [5] (setting [6]), 104%; in test [5] (setting [7]), 94.5%.

As for `COc1cccc2c1Oc1ncccc1N(C(=O)CCC(=O)NCc1ccccc1F)C2`, the GFP response vs DMSO was 100% (inactive) in test [1], 101% in test [1] (setting [6]), 101% in test [1] (setting [7]) and 135% (inactive) in test [3]. Moreover, the GFP response relative to DMSO is 142% (inactive) in test [2], 147% in test [2] (setting [8]) and 139% in test [2] (setting [9]). The GFP response, % of DMSO in test [4] was 105% (inactive); in test [5] it was 148% (inactive); in test [5] (setting [6]), 150%; in test [5] (setting [7]), 147%.

With `O=C(O)Cc1sc(Nc2ccccc2)nc1-c1cccs1`, the GFP response vs DMSO in test [1] is 97.8% (inactive); in test [1] (setting [6]), 98%; in test [1] (setting [7]), 97.9%; in test [3], 110% (inactive). In addition, the figures for the GFP response relative to DMSO in test [2], in test [2] (setting [8]) and in test [2] (setting [9]) were 149% (inactive), 144% and 156%, respectively. For the same compound, the GFP response, % of DMSO in test [4] is 99.7% (inactive); in test [5], 104% (inactive); in test [5] (setting [6]), 104%; in test [5] (setting [7]) it was 103%.

In the case of `Cc1ccc(N2C(=O)C(Cl)=C(NCc3ccccc3)C2=O)c(C)c1`, the GFP response vs DMSO is 96.2% (inactive) in test [1], 95.2% in test [1] (setting [6]), 97% in test [1] (setting [7]) and 101% (inactive) in test [3]. In addition, the GFP response relative to DMSO was 106% (inactive) in test [2], 104% in test [2] (setting [8]) and 107% in test [2] (setting [9]). For the same compound, the GFP response, % of DMSO in test [4] was 100% (inactive); in test [5], 94.4% (inactive); in test [5] (setting [6]), 95.6%; in test [5] (setting [7]), 94.4%.

Regarding `CCCCN(CC)S(=O)(=O)c1ccc(C(=O)Nc2nnc(COC)o2)cc1`, the GFP response vs DMSO in test [1] was 96.6% (inactive); in test [1] (setting [6]), 96.7%; in test [1] (setting [7]) it was 98.1%; in test [3], 97.5% (inactive). Also, the GFP response relative to DMSO is 100% (inactive) in test [2], 99.3% in test [2] (setting [8]) and 99.5% in test [2] (setting [9]). Besides, the GFP response, % of DMSO was 103% (inactive) in test [4], 102% (inactive) in test [5], 100% in test [5] (setting [6]) and 101% in test [5] (setting [7]).

Turning to `O=C(c1ccccc1F)N1CCN(c2ccccc2F)CC1`, the GFP response vs DMSO was 101% (inactive) in test [1], 99.8% in test [1] (setting [6]), 102% in test [1] (setting [7]) and 100% (inactive) in test [3]. Moreover, the GFP response relative to DMSO in test [2] is 98.7% (inactive); in test [2] (setting [8]), 100%; in test [2] (setting [9]), 99.3%. For the same compound, the GFP response, % of DMSO is 95% (inactive) in test [4], 104% (inactive) in test [5], 105% in test [5] (setting [6]) and 105% in test [5] (setting [7]).

`COc1ccc(-n2c(N)c(C(=O)Nc3c(C)n(C)n(-c4ccccc4)c3=O)c3nc4ccccc4nc32)cc1`: the GFP response vs DMSO in test [1] is 97.4% (inactive); in test [1] (setting [6]), 94.4%; in test [1] (setting [7]) it was 98.1%; in test [3], 103% (inactive). In addition, the GFP response relative to DMSO in test [2] was 99.5% (inactive); in test [2] (setting [8]) it was 99.1%; in test [2] (setting [9]), 99.4%. The GFP response, % of DMSO in test [4] is 102% (inactive); in test [5] it was 94.4% (inactive); in test [5] (setting [6]), 93.8%; in test [5] (setting [7]), 94.4%.

As to `O=C(O)c1ccccc1C(=O)N1CCN(c2cccc(Cl)c2)CC1`, the GFP response vs DMSO in test [1] is 97.2% (inactive); in test [1] (setting [6]), 97%; in test [1] (setting [7]), 98.1%; in test [3] it was 97.5% (inactive). In addition, the GFP response relative to DMSO is 100% (inactive) in test [2], 97.9% in test [2] (setting [8]) and 96.5% in test [2] (setting [9]). Besides, the GFP response, % of DMSO is 95.4% (inactive) in test [4], 96.4% (inactive) in test [5], 98.3% in test [5] (setting [6]) and 95.6% in test [5] (setting [7]).

With `CC(=O)Oc1oc(-c2ccccc2)nc1C=Nc1ccccc1`, the GFP response vs DMSO is 102% (inactive) in test [1], 101% in test [1] (setting [6]), 98.6% in test [1] (setting [7]) and 97.2% (inactive) in test [3]. Moreover, the GFP response relative to DMSO is 126% (inactive) in test [2], 119% in test [2] (setting [8]) and 130% in test [2] (setting [9]). Further, the GFP response, % of DMSO is 95.2% (inactive) in test [4], 90.3% (inactive) in test [5], 92.3% in test [5] (setting [6]) and 89.3% in test [5] (setting [7]).

As to `COc1ccc(CCN2C(=O)c3cccc4cccc(c34)C2=O)cc1OC`, the GFP response vs DMSO was 104% (inactive) in test [1], 100% in test [1] (setting [6]), 104% in test [1] (setting [7]) and 101% (inactive) in test [3]. Further, the GFP response relative to DMSO was 95.7% (inactive) in test [2], 99.1% in test [2] (setting [8]) and 97.3% in test [2] (setting [9]). In addition, the GFP response, % of DMSO in test [4] is 105% (inactive); in test [5] it was 100% (inactive); in test [5] (setting [6]), 101%; in test [5] (setting [7]), 96.8%.

With `COc1ccc(CC2=CC(=O)c3ccccc3C2=O)cc1`, the GFP response vs DMSO was 99.7% (inactive) in test [1], 99.3% in test [1] (setting [6]), 99.3% in test [1] (setting [7]) and 104% (inactive) in test [3]. The results for the GFP response relative to DMSO in test [2], in test [2] (setting [8]) and in test [2] (setting [9]) were 101% (inactive), 99.3% and 102%, respectively. Besides, the GFP response, % of DMSO in test [4] is 94.5% (inactive); in test [5], 96.4% (inactive); in test [5] (setting [6]), 96.4%; in test [5] (setting [7]), 94.5%.

With `CCCCOc1c(Br)cc(/C=C2\N=C(C)OC2=O)cc1OCC`, the GFP response vs DMSO was 97.8% (inactive) in test [1], 98.4% in test [1] (setting [6]), 97.7% in test [1] (setting [7]) and 100% (inactive) in test [3]. The results for the GFP response relative to DMSO in test [2], in test [2] (setting [8]) and in test [2] (setting [9]) were 106% (inactive), 102% and 106%, respectively. Also, the GFP response, % of DMSO was 101% (inactive) in test [4], 98.3% (inactive) in test [5], 99.1% in test [5] (setting [6]) and 98.5% in test [5] (setting [7]).

With `O=C(Oc1c(Cl)cc(Cl)c2cccnc12)c1ccco1`, the GFP response vs DMSO in test [1] is 103% (inactive); in test [1] (setting [6]), 89.2%; in test [1] (setting [7]) it was 100%; in test [3], 128% (inactive). The GFP response relative to DMSO is 196% (active) in test [2], 148% in test [2] (setting [8]) and 199% in test [2] (setting [9]). Further, the GFP response, % of DMSO is 95.9% (inactive) in test [4], 95.9% (inactive) in test [5], 86.6% in test [5] (setting [6]) and 93.2% in test [5] (setting [7]).

For `COc1cccc(C2CC(c3c(-c4ccccc4)c4cc(Cl)ccc4[nH]c3=O)=NN2S(C)(=O)=O)c1OC` (configuration not stated), the GFP response vs DMSO in test [1] is 94.3% (inactive); in test [1] (setting [6]), 96.5%; in test [1] (setting [7]), 95%; in test [3], 99.5% (inactive). Besides, the GFP response relative to DMSO is 100% (inactive) in test [2], 101% in test [2] (setting [8]) and 99.5% in test [2] (setting [9]). Also, the GFP response, % of DMSO in test [4] was 102% (inactive); in test [5] it was 101% (inactive); in test [5] (setting [6]) it was 102%; in test [5] (setting [7]), 98%.

Consider `COC(=O)Cn1c(C)c(/C=C/c2cc[n+](C)cc2)c2ccccc21`, for which the GFP response vs DMSO was 100% (inactive) in test [1], 99.6% in test [1] (setting [6]), 101% in test [1] (setting [7]) and 129% (inactive) in test [3]. In addition, the GFP response relative to DMSO in test [2] was 119% (inactive); in test [2] (setting [8]), 121%; in test [2] (setting [9]), 117%. For the same compound, the GFP response, % of DMSO in test [4] is 99.7% (inactive); in test [5], 117% (inactive); in test [5] (setting [6]), 121%; in test [5] (setting [7]) it was 113%.

The record behind these values is PubChem BioAssay.
